This is a sample that favours compounds with a hit; in the whole collection about 4.8% have one here.
GPR7 antagonist: antagonists of human GPR7 (neuropeptides B/W receptor 1). 290,000 compounds, 1.1% hits. GPR7-expressing cells, fluorescence antagonist assay. AID 1861. inhibition, % at 4.4 µM. P48145; in the data active = inhibition above about 16%, passing the limit was not always enough;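 also: cells stimulated with the agonist NPW; 0% = agonist with vehicle and 100% = vehicle without agonist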
Target sequence (P48145 whole entry, looked up): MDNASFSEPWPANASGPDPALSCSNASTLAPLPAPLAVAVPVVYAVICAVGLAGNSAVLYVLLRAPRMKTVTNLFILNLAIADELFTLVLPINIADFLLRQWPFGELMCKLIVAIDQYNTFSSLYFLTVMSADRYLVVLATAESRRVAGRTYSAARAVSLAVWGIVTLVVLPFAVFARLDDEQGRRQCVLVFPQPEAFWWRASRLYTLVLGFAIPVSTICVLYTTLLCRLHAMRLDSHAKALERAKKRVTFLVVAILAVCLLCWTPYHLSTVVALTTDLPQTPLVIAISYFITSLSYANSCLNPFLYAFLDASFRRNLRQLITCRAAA
Jurkat NFkB inh: inhibitors of the PMA/ionomycin-induced NF-kB reporter in Jurkat cells; PMA/ionomycin-induced NF-kB luciferase reporter, luminescence; inhibition, % at 4 µM; 330,000 compounds, 0.53% hits; in the data active = inhibition above about 50%
HSF1 activator: increases HSF-1 driven luciferase reporter signal. NIH3T3-HGL HSF-1 luciferase reporter, MG132, 8 h; 100% = twice DMSO control signal. 300,000 compounds, 1.7% hits. activation, % at 9 µM;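 active = mean replicate activation of at least 50% with a set share of replicates each reaching 50%; inconclusive = only one of those two conditions met; inactive = mean below 50% and too few replicates reaching it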;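 also: 0% = median of the neutral control wells and 100% = twice that signal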
697 NFkB inh: lowers PMA/ionomycin-induced NF-kB signal in 697 B cells | inhibition, % at 4 µM | 330,000 compounds, 0.33% hits | 697 B-cell NF-kB luciferase reporter, 16 h | AID 435022; in the data active = inhibition above about 35%
T cruzi repl: blocks replication of Trypanosoma cruzi; T. cruzi beta-gal in NIH3T3, luminescence, 90 h; inhibition, % (no concentration beside the values); 300,000 compounds, 1.4% hits;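 active = mean inhibition across valid replicates above about 55%, limit read from the data; inconclusive = mean below that limit but half or more replicates reach it; inactive = mean below it, under half of replicates reach it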;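 also: signal also drops with host cell toxicity which is not excluded here; 0% = plate median of DMSO wells and 100% = zero luminescence signal; higher percent means less beta-gal luminescence so fewer parasites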
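Material: NIH/3T3 host cells with β-galactosidase reporter T. cruzi; Input: 5,000 host fibroblasts per well; Medium: DMEM, 2% fetal bovine serum; Compound: 50 nL DMSO compound solution per well; Schedule: 3 h host attachment, then at least 90 h co-culture; Detection: luminescent β-galactosidase signal after 60 min lysis.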
HSF1 inhib: HSF1 inhibition; NIH3T3-HGL HSE-luciferase, MG132-induced, luminescence 8 h; hits give low values; activity change, negative = inhibition, % at 7.5 µM (by protocol); 300,000 compounds, 0.77% hits; AID 2098;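 active = more than half of replicate wells show activity change below -50%, luminescence cut by over half; inconclusive = some wells, but at most half, below -50%; inactive = no replicate well below -50%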;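 also: luciferase reports HSF-1 transcriptional activity via heat shock element; 0% = median of DMSO wells and -100% = zero luminescence signal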
The depositor's hits bear a star; ? = inconclusive; . = not tested or not shown.

SMILES | GPR7 antagonist | Jurkat NFkB inh | HSF1 activator | 697 NFkB inh | T cruzi repl | HSF1 inhib
COc1ccc(NC(=O)c2sc3nc(N4CCOCC4)c4c(c3c2N)CC(C)(C)OC4)c(OC)c1 | -16 | 23 | 1 | 14 | 3 | -16
CCCCCOC(=O)c1[nH]c2c(c1C)C(=O)C(C(=O)OC)C(C)C2 (stereo not given) | 10 | -45 | 76* | -35 | 14 | 57
CC(Oc1ccc(Cl)cc1)C(=O)/C=C/N(C)C (stereo not given) | -6 | 8 | 54* | 30 | 3 | 11
COc1cc(C(c2c(C)[nH][nH]c2=O)c2c(C)[nH][nH]c2=O)ccc1OCc1ccc([N+](=O)[O-])cc1 | -4 | -97 | 205* | 8 | 31 | 140
Cc1ccc(NC(=O)c2nc[nH]c2C(=O)NCc2ccccc2)cc1 | . | 1 | . | 1 | . | .
CN1C(=O)C(O)(CC(=O)/C=C/c2ccco2)c2ccccc21 (stereo not given) | 0 | -4 | 18 | 2 | -4 | -5
COc1cc(CNC2CCCC2)cc(Cl)c1OCc1ccccc1Cl | 9 | -1 | 13 | -2 | 77* | 5
COc1ccc(/C=C/C(=O)OCCCN(C)C)cc1 | -6 | -5 | 1 | -2 | 57* | -7
S=C(NC1CCCCC1)N1CCn2cccc2C1c1cccnc1 (stereo not given) | 1 | 8 | -20 | 12 | 55* | 9
CCN1CCN(S(=O)(=O)c2cc3c(cc2Cl)NC(=O)CO3)CC1 | -7 | 0 | -17 | 11 | -4 | -6
O=C(O)CNC(=O)c1ccc(Oc2c(F)c(F)c(Oc3ccc(C(=O)NCC(=O)O)cc3)c(F)c2F)cc1 | 3 | -6 | 32 | 4 | -6 | -1
Cc1ccccc1CS(=O)(=O)c1nnc([C@H](CC(C)C)NC(=O)OC(C)(C)C)o1 | 16 | 30 | 107* | -34 | -25 | 74
CCOC(=O)c1cnc(-n2nc(C)cc2C)nc1NC(C)c1ccccc1 (stereo not given) | 0 | 12 | 11 | -1 | 60* | 8
Clc1ccccc1CN(Cc1ccccc1)C(c1cccs1)c1nnnn1C1CCCC1 (stereo not given) | -9 | -4 | -1 | 0 | 35 | 11
CCc1cccc(N=c2c([N+](=O)[O-])nn(-c3ccc4c(c3)OCCO4)n2O)c1 | 3 | 14 | -20 | 4 | 70* | -8
C=C(C)Cn1c(NCCC)nc2c1c(=O)n(C)c(=O)n2C | -2 | -3 | -64 | 0 | 0 | -53*
CC(=O)OC1CC(C)N(C(=O)c2ccccc2)c2ccc(C)cc21 (stereo not given) | -11 | -4 | 10 | 3 | -13 | 4
CC(C)C(=O)NC(=S)Nc1ccc(S(=O)(=O)NC2CCCCC2)cc1 | 21 | 4 | 0 | -13 | 12 | -2
COc1ccc(S(=O)(=O)N2CCOCC2)cc1NC(=O)c1cccc2c(=O)c(C)c(-c3ccccc3)oc12 | -10 | 8 | 13 | -22 | 27 | 23
CCCC[C@@H]1C[C@H]1[C@@H](NC(=O)c1ccco1)c1ccc(Cl)cc1 | -12 | 10 | -84 | -6 | 8 | -82*
CCCCC(=O)Nc1ccc(C(=O)Nc2ccc(S(=O)(=O)Nc3nccc(C)n3)cc2)cc1 | -2 | 7 | -72 | 9 | -4 | -64*
Fc1cccc(Cc2noc(CN3CCN(C4CCc5ccccc5C4)CC3)n2)c1 (stereo not given) | -3 | -1 | 28 | -6 | 46 | 6
CC1CCN(c2ccc(-c3cccc(NC(=O)C(F)(F)F)c3)nn2)CC1 | 12 | -1 | -84 | -93 | -1 | -82*
CCOCCCNC(=O)CN(c1cc([N+](=O)[O-])ccc1OC)S(C)(=O)=O | 3 | 7 | 2 | 18 | 1 | 0
CC(=O)c1cccc(CN2CCCC(C(=O)Nc3cccc(-n4cccn4)c3)C2)c1 (stereo not given) | -13 | 6 | 16 | 13 | 37 | 1
SMILES | GPR7 antagonist | Jurkat NFkB inh | HSF1 activator | 697 NFkB inh | T cruzi repl | HSF1 inhib
O=C(O)CCCSc1nccn1-c1ccccc1 | -5 | 0 | -21 | 21 | -6 | -7
CCN(CC)S(=O)(=O)c1cccc(NC(=O)C2CC(=O)N(c3ccc4c(c3)OCCO4)C2)c1 (stereo not given) | . | 15 | 5 | -6 | 1 | -4
CCN1C(=O)N[C@@H](c2cccs2)C(C(C)=O)=C1C | . | 10 | 2 | -2 | -5 | -3
O=C(Nc1nc2ccccc2[nH]1)c1ccc([N+](=O)[O-])cc1 | -5 | -110 | 61* | -154 | 1 | 29
Cc1cccc(C)c1NC(=O)C(NC(=O)c1ccccn1)c1ccccc1[N+](=O)[O-] (stereo not given) | -11 | 4 | 38 | 14 | 3 | 12
O=C(Cn1cc([N+](=O)[O-])ccc1=O)NC1CCCCC1 | . | -4 | . | -9 | . | .
Cc1ccc(O)c(NC(=O)C2CCCCC2)c1 | -2 | 20 | 68* | -55 | -18 | 68
CCCn1c(C)nnc1SCC(=O)NC1CCCCC1 | -11 | 4 | -13 | -1 | -28 | -1
N#C/C(=C(/O)c1ccco1)c1nc2ccccc2s1 | 0 | 18 | 20 | -60 | -16 | 12
Cc1cc(C)nc(Sc2ncnc(N)c2[N+](=O)[O-])n1 | 0 | 9 | 9 | -13 | 21 | -2
COc1ccc(-n2cc(-c3ccccc3)[n+]3c2CCCCC3)cc1 | 5 | 32 | -11 | -12 | 81* | -5
O=C(NC1CCC(Oc2ccc(C(=O)O)cc2)CC1)NC12CC3CC(CC(C3)C1)C2 (stereo not given) | . | -5 | . | 1 | . | .
Cc1ccc(NC(=O)CN(C)S(=O)(=O)c2cccc3cccnc23)cc1C | -3 | 10 | 8 | 7 | -2 | 2
Cc1cc(N2CCCC2)nc(-c2ccccc2O)n1 | 3 | -19 | 35 | -8 | 15 | 5
Clc1ccc2c(N/N=C/c3cccnc3)ccnc2c1 | -5 | -38 | 39 | -2 | 65* | 15
CSc1nsc(SCC(=O)N2CCc3ccccc32)n1 | -5 | -4 | 10 | -45 | 18 | 2
Cc1ccc(C=Nc2ccccc2C(N)=O)s1 | 4 | -13 | 63* | -85 | -46 | 32
Cc1ccc(S(=O)(=O)NN2C(=O)c3ccccc3NC2c2ccco2)cc1 (stereo not given) | -11 | 16 | 2 | 14 | 6 | 3
O=C(CSc1nnc(COc2ccc3c(c2)CCCC3)o1)Nc1ccc(F)cc1 | -8 | -10 | -67 | -14 | -10 | -58*
Cc1cccc(C)c1OCC(=O)N/N=C/C=C/c1ccco1 | 4 | -8 | 81* | -11 | -27 | 63
Nc1ncnc2c1ncn2[C@@H]1O[C@H](CNCc2c(OCc3ccccc3F)ccc3ccccc23)[C@@H](O)[C@H]1O | . | -15 | . | -8 | . | .
CC(C)(C)OC(=O)N1Cc2ccccc2C[C@H]1C(=O)NCC(=O)Nc1ccc2c(c1)OCCO2 | -16 | 29 | -63 | -25 | -5 | -64*

Screens deposited in PubChem BioAssay by several laboratories.
